# Experimental data gathered from unrelated publications.
# Compare with care: the assays were run in different laboratories.
Compound,test system,conditions,concentration
CCc1cc(-c2noc(-c3cc(OC)nc(C4CCCC4)c3)n2)cc(C)c1OC[C@@H](O)CO,"Wistar rat, plasma","oral, 0.3 mg/kg, 6 h, single dose",12.7 ng/mL
Cc1noc(C)c1Cn1cc(N2C(=O)CN(Cc3cccc(O)c3)C2=O)cn1,"male Sprague-Dawley rat, plasma","oral, 10 mg/kg, 4 h",2.72 ng/mL
COc1cccc(-c2n[nH]c(SCc3ccccn3)n2)c1OC,"female Sprague-Dawley rat, plasma","intravenous, 1 mg/kg, 4.98 min, single dose",4780 ng/mL
COc1ccc2c(=O)n(C)c(-c3ccccc3)nc2c1,"male Sprague-Dawley rat, lung","oral, 30 mg/kg, 30 min, single dose",27.5 ng/g
Cc1noc(C)c1Cn1cc(N2C(=O)N(Cc3cccc(O)c3)C(C)(C)C2=O)cn1,"male Sprague-Dawley rat, plasma","oral, 100 mg/kg, 30 min, single dose",2.6 ng/mL
CCOC(=O)[C@@]12C[C@@H]1[C@@H](n1ccc3c(NC)nc(C#Cc4ccc(Cl)s4)nc31)[C@H](O)[C@@H]2O,"male Sprague-Dawley rat, plasma","oral, 10 mg/kg, 4 h",23.5 ng/mL
Cc1ccc(-c2cc(C(F)(F)F)nn2-c2ccc(S(N)(=O)=O)cc2)cc1,"male Sprague-Dawley rat, blood","oral, 20 mg/kg, 8 h",11.1 µM
COc1nc(-c2cc(C)c(N[C@@H](C)c3cc(F)cc(F)c3)nn2)ccc1-n1cnc(C)c1,"male Sprague-Dawley rat, CSF","oral, 25 mg/kg, 4 h, multiple doses, once daily",76.6 ng/mL
